Only some compounds are listed: those with a hit (about 3.7% of all), similar ones and a draw of the others.
KCNK3 block: human KCNK3 channel inhibitors, primary screen, CHO cells, FluxOR thallium flux, B-score. FluxOR fluorescence; stronger effect = lower value. B-score at 10 µM. Potassium channel subfamily K member 3 (Homo sapiens), O14649. 340,000 tested, 0.84% active;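 active means B-score under library mean minus 4 SD, starting fluorescence ratio at most library mean plus 5 SD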;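 further: more negative B-score means stronger inhibition of thallium flux through KCNK3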
KCNQ1 block: inhibitors of human KCNQ1 channel, primary screen, cell-based, thallium flux, high-throughput. Potassium voltage-gated channel subfamily KQT member 1 (Homo sapiens), P51787. CHO-K1 KCNQ1, FluxOR thallium flux fluorescence; stronger effect = higher value. B-score at 10 µM. 310,000 tested, 1.3% active. AID 2642, 2010;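 active means compounds whose thallium flux B-score, printed positive for inhibition, exceeds three library SD while starting fluorescence stays within three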;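 further: channel opened by potassium depolarization with thallium stimulus after 20 min compound exposure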
hERG protect: hERG rescue from dofetilide block, primary screen, cell-based, CHO-hERG, FluxOR thallium flux, dofetilide IC70. Voltage-gated inwardly rectifying potassium channel KCNH2 (Homo sapiens), Q12809. dofetilide IC70 present. activation (rescue from dofetilide block), less the hit threshold, % at 10 µM. 310,000 tested, 0.51% active;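 active means activation above the mean of controls blocked by dofetilide plus 5 SD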;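 further: thallium influx through hERG after potassium depolarization seen as dye fluorescence rise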
KCNQ1 act: potentiators or activators of KCNQ1 channel, primary screen, cell-based, thallium flux, high-throughput; Potassium voltage-gated channel subfamily KQT member 1 (Homo sapiens), P51787; CHO-K1 KCNQ1, thallium flux FluxOR fluorescence; stronger effect = higher value; B-score at 10 µM; 310,000 tested, 0.35% active; AID 2648, 2010;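 active means fluorescence ratio B-score, a plate-corrected score, at least three library SD, with initial intensity B-score within 5 SD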
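Material: CHO-K1 cells stably expressing KCNQ1. Medium: assay buffer for compound exposure, DMSO matched across wells. Reagent: K+/Tl+ depolarizing stimulus. Compound dosing: single-concentration screen. Times: 37 °C overnight plating, 90-min dark dye load, 20-min compound pretreatment. Technique: FluxOR Tl+ flux fluorescence.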
KCNK9 inh: KCNK9 potassium channel inhibitors, primary screen, HEK293 cells, thallium flux; 310,000 tested, 1.2% active; B-score at 10 µM; Potassium channel subfamily K member 9 (Homo sapiens), Q9NPC2; FluxOR thallium flux fluorescence; stronger effect = lower value; AID 488922, 2010;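 active means ratio B-score over 3 SD below the library mean, with starting fluorescence within 5 SD of its mean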;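 further: negative B-score means less thallium flux so channel inhibition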
Kir21 block: inhibitors of mouse Kir2.1 inward-rectifier potassium channel; HEK293-Kir2.1, FluxOR thallium flux fluorescence; stronger effect = lower value; B-score at 10 µM; 310,000 tested, 0.85% active;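 active means fluorescence ratio B-score at or below minus 3 SD of library scores, with starting-brightness B-score within 2 SD, cut at about -4.2 in these data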;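 further: channel flux triggered by added potassium and thallium sulfate stimulus; B-score of peak minus minimum fluorescence over baseline after thallium stimulus; more negative B-score means stronger Kir2.1 block with less thallium influx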
Target sequence (P35561 whole entry, looked up): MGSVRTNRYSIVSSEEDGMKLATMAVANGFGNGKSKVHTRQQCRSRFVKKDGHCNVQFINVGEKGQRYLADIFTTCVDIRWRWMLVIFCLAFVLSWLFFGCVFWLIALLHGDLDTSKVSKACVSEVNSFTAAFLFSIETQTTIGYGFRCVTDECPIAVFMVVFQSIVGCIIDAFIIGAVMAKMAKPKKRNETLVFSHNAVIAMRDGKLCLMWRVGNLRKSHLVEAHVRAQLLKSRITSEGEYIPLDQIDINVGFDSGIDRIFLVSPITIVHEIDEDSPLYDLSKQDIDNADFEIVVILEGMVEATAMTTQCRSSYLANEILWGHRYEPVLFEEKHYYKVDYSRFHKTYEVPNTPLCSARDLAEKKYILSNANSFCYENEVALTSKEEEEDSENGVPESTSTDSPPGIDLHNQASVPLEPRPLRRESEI
KCNK9 block conf: KCNK9 potassium channel inhibitors, confirmation, HEK293 cells, thallium flux, duplicate | shares compounds with KCNK9 inh | FluxOR thallium flux fluorescence | inhibition, % at 10 µM | 4,900 tested, 43% active;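 active means thallium signal inhibited by more than 5 SD of the compound-free buffer control wells, on both duplicate plates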;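 further: 0% = assay buffer control wells without compound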
Kir21 sel: mouse Kir2.1 channel inhibition, confirmation, selectivity assay for KCNK9 modulator project, cell-based, HEK293, thallium flux; shares compounds with KCNK9 inh; Kir2.1 cells, FluxOR thallium flux fluorescence; inhibition, % at 10 µM; 4,900 tested, 4% active; AID 492993, 2010;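 active means thallium signal drop more than 5 SD beyond the mean of the no-compound control wells, seen in both duplicate plates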;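 further: signal is fluorescence rise after thallium addition divided by baseline fluorescence; plate controls were assay buffer only for no effect and full block by chlorpromazine control for full effect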
KCNK9 uninduced: thallium flux in non-induced HEK293 cells, confirmation, counter-screen for KCNK9 inhibitor project, cell-based, second counter screen, non-induced KCNK9-HEK293. shares compounds with KCNK9 inh. FluxOR thallium flux. inhibition, % at 10 µM. 4,900 tested, 40% active. AID 492997, 2010;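 active means thallium signal drop beyond 5 SD of the untreated control mean, on both duplicate plates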;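 further: plate controls were buffer only IC0 wells for no effect and SID17386958 at its maximal inhibitory level for full effect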
Starred values were filed as active, the others as inactive; i = inactive; . = no result shown.

SMILES	KCNK3 block	KCNQ1 block	hERG protect	KCNQ1 act	KCNK9 inh	Kir21 block	KCNK9 block conf	Kir21 sel	KCNK9 uninduced
C=CCN1C(=O)/C(=C\C=C2\N(C)c3ccccc3C2(C)C)SC1=S	i	i	-9.6	i	i	-3.06	.	.	.
COc1ccc(C(=O)C(OC(=O)c2ccccc2)c2ccccc2)cc1 (stereo unspecified)	i	i	-6.4	i	-13.6*	-0.67	53.0%*	i	30.0%*
CCC(C)NC(=O)c1cccc(OCc2c(C)noc2C)c1 (stereo unspecified)	i	i	-10.5	i	i	-0.91	.	.	.
N#Cc1c(-c2ccccc2)nc(SCC(=O)N2c3ccccc3Sc3ccccc32)[nH]c1=O	i	i	-38.2	i	i	1.18	i	i	25.0%*
COc1ccc(NC2CCCN(C(=O)C3(C)CCCCC3)C2)cc1 (stereo unspecified)	i	i	-4.8	i	i	-0.4	i	i	i
CC1CCC(C(C)C)C(OC(=O)C[n+]2cc(-c3ccc(Cl)cc3)n3c2CCC3)C1 (stereo unspecified)	i	i	-22.1	i	-12.7*	-1.85	47.5%*	43.5%*	i
CCN(CC(=O)NC(=O)NCc1ccccc1)Cc1ccccc1	i	i	-11.9	i	i	-1.31	i	i	26.0%*
Cc1ccc(NC(=O)CN2C(=O)C(=O)N(C3CCCC3)C2=O)cc1Cl	i	.	.	.	.	.	.	.	.
Cc1cc(Cl)ccc1C(=O)C1CCCN(C(=O)c2cc(C(C)C)no2)C1 (stereo unspecified)	i	i	-15.0	i	i	-0.61	i	i	i
O=C(NCCCN1CCCC1)c1ccc(CS(=O)(=O)c2ccc(Cl)cc2)o1	i	i	-5.5	i	i	-0.27	.	.	.
COc1ccccc1OCCNC(=O)C1CC(=O)N(c2cccc(SC)c2)C1 (stereo unspecified)	i	i	-10.8	i	i	0.05	.	.	.
COc1ccc(CNCC(O)(c2ccccc2)c2ccccc2)cc1OC	i	i	-8.9	i	i	-0.84	.	.	.
COc1ccc(-n2c(SCC(=O)Nc3ccc4c(c3)OCO4)nc3ccccc3c2=O)cc1	i	i	-7.2	i	-9.29*	1.3	38.5%*	i	35.5%*
CCN1CCN(C(=O)c2ccc(COc3ccc(Cl)cc3)o2)CC1	i	i	-5.3	i	i	0.92	.	.	.
O=C(NCCNc1ccc([N+](=O)[O-])cc1)c1cccs1	i	i	-8.7	i	i	-0.3	.	.	.
CC(C)(C)c1ccc(-c2ncccc2O)cc1	i	i	-4.8	i	i	0.33	.	.	.
CC1=NN(c2ccccc2)C(=O)/C1=C/c1ccc(-c2ccc(C)c(C(=O)O)c2)o1	i	i	16.1*	i	i	-0.1	i	i	i
CCOC(=O)N/N=C\c1ccc(-c2cc(Cl)ccc2Cl)o1	i	i	-0.6	i	-8.57*	0.03	45.0%*	i	i
O=c1c2ccccc2n(CC(O)CN2CCOCC2)c2ccccc12 (stereo unspecified)	i	i	-2.1	i	-14*	0.67	33.0%*	i	i
Cc1c(C(=O)NCCSCc2ccccc2)cccc1[N+](=O)[O-]	i	i	-4.1	i	i	1.47	.	.	.
COc1ccc(N2Cc3cccc(C(=O)NC(C)CCc4ccco4)c3C2=O)cc1 (stereo unspecified)	-9.92*	i	-14.1	i	-15.8*	0.02	57.0%*	i	33.5%*
O=C(O)c1ccccc1C(=O)Nc1ccc(Oc2ccc3ccccc3c2)cc1	i	i	-2.2	i	i	-0.57	i	i	i
COC(=O)CN1C(c2ccc(Cl)cc2)=Nc2ccc(Cl)cc2C1c1ccccc1 (stereo unspecified)	i	i	-11.8	i	-10.5*	-0.83	32.0%*	i	42.0%*
O=C(CCc1ccc(Oc2cc([N+](=O)[O-])cc([N+](=O)[O-])c2)cc1)N1CCCCCC1	i	i	-7.2	i	-10.1*	0.02	46.0%*	i	i
Cc1cc(C)cc(C(=O)NC(CC(N)=O)c2ccc(N3CCC(Cc4ccccc4)CC3)c([N+](=O)[O-])c2)c1 (stereo unspecified)	i	i	-4.6	i	-12.8*	-0.78	53.0%*	i	36.0%*
SMILES	KCNK3 block	KCNQ1 block	hERG protect	KCNQ1 act	KCNK9 inh	Kir21 block	KCNK9 block conf	Kir21 sel	KCNK9 uninduced
COc1ccccc1/C=C(/CC(=O)NCc1ccc(F)cc1)c1nc2ccccc2s1	i	i	-9.0	i	-16.2*	0.01	65.5%*	i	36.5%*
O=C(c1ccco1)N1CCN(CCOCCOc2cccc3ccccc23)CC1	i	i	-15.5	i	i	1.56	.	.	.
COc1ccc(CNC(=O)c2ccc(CS(=O)c3ccccc3)o2)cc1 (stereo unspecified)	i	i	-9.3	i	i	-0.06	.	.	.
CN(C(=O)CSc1nc2ccc(Br)cc2c(=O)n1Cc1ccco1)C1CCS(=O)(=O)C1 (stereo unspecified)	i	i	-18.6	i	i	1.25	.	.	.
COC(=O)[C@]1(CC(C)C)N[C@H](c2ccc(-c3ccc(F)cc3)c(OC)c2)[C@@H]2C(=O)N(C)C(=O)[C@@H]21	i	i	-4.1	i	-9.14*	2.38	38.0%*	i	38.5%*
CCCCCc1nnc(NC(=O)c2cccc(S(=O)(=O)N3CCOCC3)c2)s1	i	.	.	.	.	.	.	.	.
Cc1cccc(C)c1OCC(=O)NNC(=O)CCCn1c(=O)oc2ccccc21	i	.	.	.	.	.	.	.	.
CC[n+]1c(/C=C/N(C)c2ccccc2)oc2ccc(F)cc21	i	i	-17.3	i	i	-3.19	.	.	.
CCOC(=O)c1nn(C23CC4CC(CC(C4)C2)C3)c2c1C(=O)N(c1ccc(C)cc1)C2=O	i	i	-7.0	i	i	2.13	.	.	.

Source: PubChem BioAssay
